Source: ChEMBL document CHEMBL4428057, “Discovery, Synthesis, and Evaluation of 2,4-Diaminoquinazolines as a Novel Class of Pancreatic β-Cell-Protective Agents against Endoplasmic Reticulum (ER) Stress” (J Med Chem, 2016)
Active and inactive are the calls of the source. The calls are words filed in the database; no cut-off is given here.

Tests used:
INS1 [1] = experiment: Protection against tunicamycin induced endoplasmic reticulum stress in rat INS-1 cells assessed as increase in cell viability after 3 days by CellTiter-Glo assay relative to control; assay type: functional
Outline: (§1)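 INS-1 cells at 3×10^3/well (384-well) co-treated with Tm 0.1 µg/mL and compound for 72 h; CellTiter-Glo ATP luminescence. Activity is % rescue, with Tm alone = 0% and DMSO without Tm = 100%. EC50 from ten 2-fold serial dilutions by curve fit; triplicate.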

INS1 [2] = experiment: Protection against tunicamycin induced endoplasmic reticulum stress in rat INS-1 cells assessed as increase in cell viability after 3 days by CellTiter-Glo assay; assay type: functional, cell-based; conditions: INS1, 72 h; outline: as §1
INS1 [3] = experiment: Protection against tunicamycin induced endoplasmic reticulum stress in rat INS-1 cells assessed as increase in cell viability at 30 uM after 72 hrs by CellTiter-Glo assay; assay type: functional, cell-based
INS1 [4] = experiment: Protection against tunicamycin induced endoplasmic reticulum stress in rat INS-1 cells assessed as increase in cell viability at 5 uM after 72 hrs by CellTiter-Glo assay; assay type: functional, cell-based

SMILES	%max (INS1 [1])	EC50 (INS1 [2])	Activity (INS1 [3])	Activity (INS1 [4])
OCC1CCCCN1c1nc(NCCc2ccccc2Cl)c2ccccc2n1 (racemic)	51.4%	470 nM		
COc1cccc(CCNc2nc(N3CCCCC3CO)nc3ccccc23)c1 (racemic)	69.2%	2590 nM		
COc1ccc(CNc2nc(N3CCC[C@H]3CO)nc3ccccc23)cc1	57.2%	4050 nM		
COc1ccc(CCNc2nc(N3CCCCC3CO)nc3ccccc23)cc1 (racemic)	58.6%	310 nM		
OCC1CCCCN1c1nc(NCCc2ccccc2)c2ccccc2n1 (racemic)	55.7%	360 nM		
OC[C@@H]1CCCN1c1nc(NCCc2ccc(Cl)cc2)c2ccccc2n1	57.3%	510 nM		
OC[C@@H]1CCCN1c1nc(NCCc2ccccc2Br)c2ccccc2n1	39%	1880 nM		
OCC1CCCCN1c1nc(NCCc2ccc(F)cc2)c2ccccc2n1 (racemic)	47.5%	310 nM		
OCC1CCCCN1c1nc(NCCc2cccc(Br)c2)c2ccccc2n1 (racemic)	51.7%	770 nM		
COc1ccccc1CCNc1nc(N2CCC[C@H]2CO)nc2ccccc12	56.6%	3560 nM		
Nc1nnc(Sc2cc(-n3cccc3)c(Cl)cc2[N+](=O)[O-])[nH]1			Active	
OC[C@@H]1CCCN1c1nc(NCCc2ccccc2)c2ccccc2n1	54.4%	480 nM		
OC[C@@H]1CCCN1c1nc(NCCc2cccc(Cl)c2)c2ccccc2n1	51.5%	1050 nM		
OCC1CCCCN1c1nc(NCCc2cccc(F)c2)c2ccccc2n1 (racemic)	57.3%	1880 nM		
Cc1ccc(CCNc2nc(N3CCCCC3CO)nc3ccccc23)cc1 (racemic)	33.6%	140 nM		
Cc1ccc(CCNc2nc(N3CCC[C@H]3CO)nc3ccccc23)cc1	34.2%	660 nM		
COc1ccc(CNc2nc(N3CCCC[C@@H]3CO)nc3ccccc23)cc1				Active
OC[C@@H]1CCCN1c1nc(NCCc2ccc(Br)cc2)c2ccccc2n1	44.1%	650 nM		

SMILES	%max (INS1 [1])	EC50 (INS1 [2])	Activity (INS1 [3])	Activity (INS1 [4])
OCC1CCCCN1c1nc(NCCc2ccccc2F)c2ccccc2n1 (racemic)	60.3%	1460 nM		
OCC1CCCCN1c1nc(NCCc2ccccc2Br)c2ccccc2n1 (racemic)	44.2%	1410 nM		
OCC1CCCCN1c1nc(NCCc2ccc(Cl)cc2)c2ccccc2n1 (racemic)	57.6%	170 nM		
COc1ccc(CNc2nc(N3CCCCC3CO)nc3ccccc23)cc1OC (configuration not stated)	69.4%	3640 nM		
COc1ccccc1CCNc1nc(N2CCCCC2CO)nc2ccccc12 (racemic)	46.9%	1600 nM		
COc1ccc(CNc2nc(N3CCC[C@H]3CO)nc3ccccc23)cc1OC	44.9%	1850 nM		
OCC1CCCCN1c1nc(NCCc2ccc(Br)cc2)c2ccccc2n1 (racemic)	52.8%	340 nM		
COc1ccc(CNc2nc(N3CCCC[C@H]3CO)nc3ccccc23)cc1				Active
OC[C@@H]1CCCN1c1nc(NCCc2ccccc2Cl)c2ccccc2n1	50.6%	1440 nM		
OCC1CCCCN1c1nc(NCCc2cccc(Cl)c2)c2ccccc2n1 (racemic)	46.2%	790 nM		
OCC1CCCCN1c1nc(NCc2ccccc2)c2ccccc2n1 (configuration not stated)	56.4%	230 nM		
OC[C@@H]1CCCN1c1nc(NCCc2cccc(F)c2)c2ccccc2n1	51.3%	1150 nM		
OC[C@@H]1CCCN1c1nc(NCCc2ccc(F)cc2)c2ccccc2n1	56.2%	2130 nM		
OC[C@@H]1CCCN1c1nc(NCCc2ccccc2F)c2ccccc2n1	52.5%	1700 nM		
COc1cccc(CCNc2nc(N3CCC[C@H]3CO)nc3ccccc23)c1	54.9%	1510 nM		
OC[C@@H]1CCCN1c1nc(NCCc2cccc(Br)c2)c2ccccc2n1	53.2%	780 nM		
OCC1CCCCN1c1nc(NCc2ccc(Cl)cc2)c2ccccc2n1 (configuration not stated)	54.7%	210 nM		
